Consider six compounds from ChEMBL document CHEMBL4819098, “Novel 1,2,4-triazine-quinoline hybrids: The privileged scaffolds as potent multi-target inhibitors of LPS-induced inflammatory response via dual COX-2 and 15-LOX inhibition” (Eur J Med Chem, 2021).

Data set [1] has as its target T1, Prostaglandin G/H synthase 1 (Ovis aries, UniProt P05979).
T1 sequence (P05979 whole entry): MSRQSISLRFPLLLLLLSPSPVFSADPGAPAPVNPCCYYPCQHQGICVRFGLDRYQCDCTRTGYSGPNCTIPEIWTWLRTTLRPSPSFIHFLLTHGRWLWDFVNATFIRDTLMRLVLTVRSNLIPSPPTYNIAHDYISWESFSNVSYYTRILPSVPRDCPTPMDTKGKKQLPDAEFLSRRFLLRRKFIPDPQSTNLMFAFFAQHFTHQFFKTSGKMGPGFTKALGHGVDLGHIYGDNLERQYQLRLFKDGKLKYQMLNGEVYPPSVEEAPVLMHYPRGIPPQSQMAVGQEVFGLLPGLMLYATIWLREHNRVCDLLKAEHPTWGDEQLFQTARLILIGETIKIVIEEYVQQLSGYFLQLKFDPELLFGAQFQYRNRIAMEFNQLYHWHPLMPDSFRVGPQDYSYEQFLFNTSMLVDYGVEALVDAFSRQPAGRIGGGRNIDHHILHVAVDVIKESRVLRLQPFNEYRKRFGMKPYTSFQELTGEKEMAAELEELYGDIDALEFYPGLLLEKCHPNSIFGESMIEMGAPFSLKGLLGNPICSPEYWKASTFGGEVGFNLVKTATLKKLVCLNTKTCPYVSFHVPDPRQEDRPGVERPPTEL
As to the kind of experiment: Inhibition of ovine COX-1 by EIA.

Data set [2] concerns the target T2, Prostaglandin G/H synthase 2 (Ovis aries, UniProt P79208).
T2 sequence (P79208 whole entry): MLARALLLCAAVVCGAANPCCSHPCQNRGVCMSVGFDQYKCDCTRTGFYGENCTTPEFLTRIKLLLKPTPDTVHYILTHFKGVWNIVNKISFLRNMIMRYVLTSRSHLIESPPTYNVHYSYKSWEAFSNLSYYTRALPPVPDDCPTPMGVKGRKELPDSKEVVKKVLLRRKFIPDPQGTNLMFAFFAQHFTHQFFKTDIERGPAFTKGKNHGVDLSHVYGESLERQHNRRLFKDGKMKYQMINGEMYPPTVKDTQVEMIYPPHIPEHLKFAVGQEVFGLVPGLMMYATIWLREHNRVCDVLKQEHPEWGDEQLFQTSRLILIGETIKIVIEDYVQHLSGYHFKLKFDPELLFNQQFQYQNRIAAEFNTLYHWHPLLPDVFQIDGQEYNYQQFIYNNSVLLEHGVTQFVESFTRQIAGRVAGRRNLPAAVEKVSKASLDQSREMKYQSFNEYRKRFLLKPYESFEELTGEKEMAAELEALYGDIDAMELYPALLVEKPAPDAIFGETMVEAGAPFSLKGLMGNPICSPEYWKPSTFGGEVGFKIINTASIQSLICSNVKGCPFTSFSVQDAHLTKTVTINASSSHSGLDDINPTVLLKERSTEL
As to the kind of experiment: Inhibition of ovine COX-2 by EIA.

Data set [3] deals with T1, Prostaglandin G/H synthase 1. As to the kind of experiment: Inhibition of ovine COX-1 using arachidonic acid as substrate preincubated with enzyme for 20 mins followed by incubation with substrate for 2 mins by ADPH based fluorometric analysis.
Data set [4] addresses T3, Prostaglandin G/H synthase 2 (Homo sapiens, UniProt P35354).
T3 sequence (P35354 whole entry): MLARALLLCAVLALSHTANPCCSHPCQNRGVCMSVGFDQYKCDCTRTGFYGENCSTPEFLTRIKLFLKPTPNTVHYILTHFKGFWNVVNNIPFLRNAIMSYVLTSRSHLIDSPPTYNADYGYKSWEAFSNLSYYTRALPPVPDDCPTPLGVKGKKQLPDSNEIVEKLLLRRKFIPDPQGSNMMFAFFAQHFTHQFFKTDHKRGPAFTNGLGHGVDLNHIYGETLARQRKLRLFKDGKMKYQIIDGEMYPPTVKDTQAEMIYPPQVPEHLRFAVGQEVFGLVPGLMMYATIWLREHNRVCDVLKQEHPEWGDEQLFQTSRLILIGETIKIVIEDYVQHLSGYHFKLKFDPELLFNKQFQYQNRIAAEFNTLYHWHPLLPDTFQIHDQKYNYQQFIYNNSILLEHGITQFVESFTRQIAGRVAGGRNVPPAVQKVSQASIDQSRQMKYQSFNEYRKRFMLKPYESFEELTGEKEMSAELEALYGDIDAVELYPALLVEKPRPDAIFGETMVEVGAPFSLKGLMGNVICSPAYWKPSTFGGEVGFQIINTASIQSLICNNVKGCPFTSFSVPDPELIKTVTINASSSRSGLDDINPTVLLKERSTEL
As to the kind of experiment: Inhibition of human recombinant COX-2 using arachidonic acid as substrate preincubated with enzyme for 20 mins followed by incubation with substrate for 2 mins by ADPH based fluorometric analysis.

Data set [5] is described as follows: Inhibition of soybean 15-LOX. Also on record: species or system Glycine max. The gist of the method: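 Soybean 15-LOX run with a lipoxygenase inhibitor screening kit according to the manufacturer's instructions. IC50 values reported.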
Data set [6] deals with T3, Prostaglandin G/H synthase 2. As to the kind of experiment: Inhibition of human recombinant COX-2. The gist of the method: (§1)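 Enzyme kit assay with ovine COX-1 and human recombinant COX-2. IC50 determined from three replicates. Selectivity index taken as IC50(COX-1)/IC50(COX-2).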
The target of data set [7] is T1, Prostaglandin G/H synthase 1. As to the kind of experiment: Inhibition of ovine COX-1. The gist of the method:
as §1

Data set [8] shares this target. Briefly: Inhibition of ovine COX-1 by colorimetric analysis.
In data set [9] the test system is RAW264.7. As to the kind of experiment: Cytotoxicity against mouse RAW264.7 cells assessed as reduction in cell viability by MTS assay. It is filed as cell-based. The gist of the method: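 RAW 264.7 macrophage viability at the tested concentrations measured by MTS assay.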
Data set [10] addresses T3, Prostaglandin G/H synthase 2. As to the kind of experiment: Inhibition of human recombinant COX-2 using arachidonic acid as substrate preincubated with enzyme for 5 mins followed by substrate addition by colorimetric analysis.
Data set [11] deals with RAW264.7. Briefly: Potency index, ratio of diclofenac sodium IC50 to test compound IC50 for inhibition of LPS-induced IL-6 production in mouse RAW264.7 cells preincubated for 2 hrs followed by LPS stimulation and measured after 20 hrs by ELISA. The format is functional. Conditions: time 22 hrs. On the technique in general: ELISA stands for enzyme-linked immunosorbent assay.

Data set [12] addresses T4, Prostaglandin G/H synthase 2 (Homo sapiens) (UniProt P35354).
T4 sequence (whole entry): T3 sequence (P35354 whole entry)
Briefly: Potency index, ratio of diclofenac sodium IC50 to test compound IC50 for human recombinant COX-2 using arachidonic acid as substrate preincubated with enzyme for 5 mins followed by substrate addition by colorimetric analysis.

The test system of data set [13] is RAW264.7. As to the kind of experiment: Inhibition of LPS-induced TNFalpha production in mouse RAW264.7 cells preincubated for 2 hrs followed by LPS stimulation and measured after 20 hrs by ELISA. The format is functional, cell-based.
The test system of data set [14] is RAW264.7. Briefly: Potency index, ratio of celecoxib IC50 to test compound IC50 for inhibition of LPS-induced IL-6 production in mouse RAW264.7 cells preincubated for 2 hrs followed by LPS stimulation and measured after 20 hrs by ELISA. It is filed as functional. As to conditions: time 22 hrs.
The test system of data set [15] is RAW264.7. As to the kind of experiment: Inhibition of LPS-induced IL-6 production in mouse RAW264.7 cells preincubated for 2 hrs followed by LPS stimulation and measured after 20 hrs by ELISA. It is filed as functional, cell-based.
Data set [16] is described as follows: Inhibition of soybean 15-LOX using arachidonic acid or linolenic acid as substrate in presence of hydrogen peroxide incubated for 5 mins by colorimetric analysis. On the set-up: species or system Glycine max.
Data set [17] can be described thus: Selectivity index, ratio of IC50 for ovine COX-1 to IC50 for human recombinant COX-2. The gist of the method: as §1
Data set [18] relates to RAW264.7. Briefly: Inhibition of LPS-induced NO production in mouse RAW264.7 cells preincubated for 2 hrs followed by LPS stimulation and measured after 20 hrs by DAF-FM based fluorescence analysis. It is filed as functional, cell-based.
Data set [19] relates to RAW264.7. Briefly: Potency index, ratio of diclofenac sodium IC50 to test compound IC50 for inhibition of LPS-induced TNFalpha production in mouse RAW264.7 cells preincubated for 2 hrs followed by LPS stimulation and measured after 20 hrs by ELISA. The format is functional. As to conditions: time 22 hrs.
Data set [20] relates to RAW264.7. Briefly: Inhibition of LPS-induced 15(S)-HETE production in mouse RAW264.7 cells preincubated for 2 hrs followed by LPS stimulation and measured after 20 hrs by ELISA. It is filed as functional, cell-based.
The target in data set [21] is T1, Prostaglandin G/H synthase 1. Briefly: Inhibition of ovine COX-1 using arachidonic acid as substrate preincubated with enzyme for 5 mins followed by substrate addition by colorimetric analysis.
Data set [22] concerns RAW264.7. Briefly: Potency index, ratio of celecoxib IC50 to test compound IC50 for inhibition of LPS-induced TNFalpha production in mouse RAW264.7 cells preincubated for 2 hrs followed by LPS stimulation and measured after 20 hrs by ELISA. The format is functional. Conditions: time 22 hrs.

As to `CCOC(=O)c1cnn(C(=O)c2cc(-c3ccc(Cl)cc3)nc3ccc(OC)cc23)c1N`, the IC50 in data set [1] was above 50000 nM; in data set [2] it was 260 nM.

`COc1ccc(-c2cc(-c3nnc(SC/C(=N/O)c4ccccc4)n3-c3ccccc3)c3ccccc3n2)cc1`: the IC50 was 480 nM in data set [3] and 1600 nM in [4].

For `COc1ccc(/C=C\C(=O)c2cc(-n3cc(CN4C(=O)C(=O)c5ccccc54)nn3)ccc2O)cc1`, the IC50 in [5] worked out at 1950 nM; in data set [6], 37 nM; in [7] it was 13300 nM.

`O=C1N/C(=N\c2nnc(-c3ccc(O)cc3)s2)S/C1=C\c1ccccc1`: the IC50 is 5740 nM in data set [5], 85 nM in [6] and 4660 nM in data set [7].

As to `COc1ccc(/C=C2\N=C(c3cccnc3)N(c3ccccc3)NC2=O)cc1`, half-maximal inhibition in data set [8] (IC50) required 100 nM.

As to `COc1cc(Cc2n[nH]c(=S)n(/N=C/c3cc4cccc(C)c4nc3Cl)c2=O)cc(OC)c1OC`, in the data set on RAW264.7 [9], the Activity entry is recorded as “Non-Toxic”. The IC50 was determined as 160 nM in data set [10]; 400 nM with RAW264.7 [13]; 3990 nM in the data set with RAW264.7 [15]; 1860 nM in [16]; 25800 nM in the data set on RAW264.7 [18]; 1460 nM in the data set with RAW264.7 [20]. In data set [21], the concentration for half-maximal inhibition (IC50) was 8300 nM. For the same compound, the Ratio IC50 came out at 3.2 in the data set on RAW264.7 [11]; 5.3 in data set [12]; 2.8 in the data set on RAW264.7 [14]; 51.9 in [17]; 25 in the data set on RAW264.7 [19]; 25 with RAW264.7 [22].

In general, IC50 refers to the concentration that inhibits the measured activity by half.
